Results taken from ChEMBL document CHEMBL4028907, “Semisynthesis and Biological Evaluation of Xanthone Amphiphilics as Selective, Highly Potent Antifungal Agents to Combat Fungal Resistance” (J Med Chem, 2017).
Converted amounts (≈) assume the structure as drawn.

Columns and labels:
[1] = system: Candida albicans; experiment: Antifungal activity against Candida albicans ATCC 10231 after 24 hrs by two fold serial dilution method; type: functional; settings: ATCC 10231, 24 h
Method in brief: (§1)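 Candida grown on Sabouraud dextrose agar at 35 °C for 24 h, adjusted to ~5×10^3 CFU/mL. Two-fold dilutions from 100 to 0.78 μg/mL in Sabouraud dextrose broth, incubated at 35 °C for 24 h. MIC is the lowest concentration inhibiting growth by eye and by OD600. CLSI-based with minor modifications.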

[2] = system: Candida albicans; experiment: Antifungal activity against drug resistant Candida albicans DF2672R after 24 hrs by two fold serial dilution method; type: functional; method in brief: as §1
[3] = Selectivity index, ratio of HC50 for New Zealand white rabbit RBC to MIC for Candida albicans ATCC 10231
[4] = system: Staphylococcus aureus; experiment: Antibacterial activity against Staphylococcus aureus DM4001R by two fold serial dilution method; type: functional
Method in brief: (§2)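 Broth microdilution (CLSI, minor modifications) in Sabouraud dextrose, Mueller−Hinton or RPMI 1640 broth; two-fold serial dilutions of compound from stock to final 100 to 0.78 μg/mL. MIC taken as lowest concentration giving no visible growth.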

[5] = system: Bacillus cereus; experiment: Antibacterial activity against Bacillus cereus ATCC11778 by two fold serial dilution method; type: functional; method in brief: as §2
[6] = system: Klebsiella pneumoniae; experiment: Antibacterial activity against Klebsiella pneumoniae DM4299 by two fold serial dilution method; type: functional; method in brief: as §2
[7] = system: Pseudomonas aeruginosa; experiment: Antibacterial activity against Pseudomonas aeruginosa DM23155 by two fold serial dilution method; type: functional; method in brief: as §2
[8] = system: Candida albicans; experiment: Antifungal activity against Candida albicans DF1976R after 24 hrs by two fold serial dilution method; type: functional; method in brief: as §1
[9] = system: Candida albicans; experiment: Antifungal activity against Candida albicans ATCC90028 after 24 hrs by two fold serial dilution method; type: functional; settings: ATCC90028, 24 h; method in brief: as §1
[10] = system: Candida albicans; experiment: Antifungal activity against Candida albicans ATCC24433 after 24 hrs by two fold serial dilution method; type: functional; settings: ATCC24433, 24 h; method in brief: as §1
[11] = system: Candida albicans; experiment: Antifungal activity against Candida albicans ATCC11651 after 24 hrs by two fold serial dilution method; type: functional; settings: ATCC11651, 24 h; method in brief: as §1
[12] = system: Staphylococcus aureus; experiment: Antibacterial activity against methicillin resistant Staphylococcus aureus DM21455 by two fold serial dilution method; type: functional
Method in brief: (§3)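 Broth microdilution per CLSI guidelines with minor modifications, run in Mueller−Hinton broth; MIC is the lowest concentration giving no visible growth.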

[13] = system: Staphylococcus aureus; experiment: Antibacterial activity against methicillin resistant Staphylococcus aureus DM9808R by two fold serial dilution method; type: functional; method in brief: as §3

SMILES	MIC [1]	MIC [2]	Selectivity Index [3]	also measured
CCCC[N+](C)(CCCC)CC(O)COc1cc2oc3cc(OCC(O)C[N+](C)(CCCC)CCCC)c(OC)c(CC=C(C)C)c3c(=O)c2c(O)c1CC=C(C)C.[I-].[I-] (centres undefined)	6.25 µg/mL	6.25 µg/mL	5.3	
COc1c(OCC(O)Cn2ccnc2)cc2oc3cc(OCC(O)Cn4ccnc4)c(CC=C(C)C)c(O)c3c(=O)c2c1CC=C(C)C (centres undefined)	12.5 µg/mL (≈ 19 µM)	12.5 µg/mL (≈ 19 µM)	> 32	
COc1c(OCC(O)CNCCNC(=N)N)cc2oc3cc(OCC(O)CNC(=N)N)c(CC=C(C)C)c(O)c3c(=O)c2c1CC=C(C)C (centres undefined)	6.25 µg/mL (≈ 9.14 µM)	6.25 µg/mL (≈ 9.14 µM)	8.6	
CCCN(CCC)CC(O)COc1cc2oc3cc(OCC(O)CN(CCC)CCC)c(OC)c(CC=C(C)C)c3c(=O)c2c(O)c1CC=C(C)C (centres undefined)	3.13 µg/mL (≈ 4.32 µM)	3.13 µg/mL (≈ 4.32 µM)	> 128	MIC [4]: 6.25 to 12.5 µg/mL (≈ 8.62 to 17.2 µM); MIC [5]: 6.25 to 12.5 µg/mL (≈ 8.62 to 17.2 µM); MIC [6]: > 50 µg/mL; MIC [7]: > 50 µg/mL; MIC [8]: 6.25 µg/mL (≈ 8.62 µM); MIC [9]: 6.25 µg/mL (≈ 8.62 µM); MIC [10]: 6.25 µg/mL (≈ 8.62 µM); MIC [11]: 6.25 µg/mL (≈ 8.62 µM); MIC [12]: 6.25 to 12.5 µg/mL (≈ 8.62 to 17.2 µM); MIC [13]: 6.25 to 12.5 µg/mL (≈ 8.62 to 17.2 µM)
COc1c(O)cc2oc3cc(O)c(CC=C(C)C)c(O)c3c(=O)c2c1CC=C(C)C [MANGOSTIN]	> 50 µg/mL	> 50 µg/mL	< 0.2	
COC(=O)[C@H](CCCNC(=N)N)NC(=O)COc1cc2oc3cc(OCC(=O)N[C@@H](CCCNC(=N)N)C(=O)OC)c(OC)c(CC=C(C)C)c3c(=O)c2c(O)c1CC=C(C)C	6.25 µg/mL (≈ 7.21 µM)	6.25 µg/mL (≈ 7.21 µM)	37.1	
COc1c(OCC(O)CNCCNCCN)cc2oc3cc(OCC(O)CNCCNCCN)c(CC=C(C)C)c(O)c3c(=O)c2c1CC=C(C)C (centres undefined)	6.25 µg/mL (≈ 8.57 µM)	12.5 µg/mL (≈ 17.1 µM)	13.2 to 26.4	
COc1c(OCC(O)C[N+](C)(C)C)cc2oc3cc(OCC(O)C[N+](C)(C)C)c(CC=C(C)C)c(O)c3c(=O)c2c1CC=C(C)C.[I-].[I-] (centres undefined)	12.5 µg/mL	12.5 µg/mL	2.9	
COc1c(OCC(O)CN2CCOCC2)cc2oc3cc(OCC(O)CN4CCOCC4)c(CC=C(C)C)c(O)c3c(=O)c2c1CC=C(C)C (centres undefined)	6.25 µg/mL (≈ 8.97 µM)	6.25 µg/mL (≈ 8.97 µM)	> 64	
COc1c(OCC(O)CNC2CCCCCCC2)cc2oc3cc(OCC(O)CNC4CCCCCCC4)c(CC=C(C)C)c(O)c3c(=O)c2c1CC=C(C)C (centres undefined)	6.25 µg/mL (≈ 8.04 µM)	6.25 µg/mL (≈ 8.04 µM)	29.7	
CCC(C)n1ncn(-c2ccc(N3CCN(c4ccc(OCC5COC(Cn6cncn6)(c6ccc(Cl)cc6Cl)O5)cc4)CC3)cc2)c1=O (centres undefined) [ITRACONAZOLE]		6.25 µg/mL (≈ 8.86 µM)		
CCCNCC(O)COc1cc2oc3cc(OCC(O)CNCCC)c(OC)c(CC=C(C)C)c3c(=O)c2c(O)c1CC=C(C)C (centres undefined)	6.25 µg/mL (≈ 9.75 µM)	6.25 µg/mL (≈ 9.75 µM)	11.6	
COc1c(OCC2CO2)cc2oc3cc(OCC4CO4)c(CC=C(C)C)c(O)c3c(=O)c2c1CC=C(C)C (centres undefined)	> 50 µg/mL	> 50 µg/mL		
COc1c(OCC(=O)N[C@@H](CCCNC(=N)N)C(=O)OC(C)(C)C)cc2oc3cc(OCC(=O)N[C@@H](CCCNC(=N)N)C(=O)OC(C)(C)C)c(CC=C(C)C)c(O)c3c(=O)c2c1CC=C(C)C	12.5 µg/mL (≈ 13.1 µM)	6.25 µg/mL (≈ 6.57 µM)	6.3 to 12.6	
COc1c(OCC(O)CNCCNCCNCCN)cc2oc3cc(OCC(O)CNCCNCCNCCN)c(CC=C(C)C)c(O)c3c(=O)c2c1CC=C(C)C (centres undefined)	12.5 µg/mL (≈ 15.3 µM)	25 µg/mL (≈ 30.7 µM)	14.9 to 29.8	
CCCCN(C)CC(O)COc1cc2oc3cc(OCC(O)CN(C)CCCC)c(OC)c(CC=C(C)C)c3c(=O)c2c(O)c1CC=C(C)C (centres undefined)	3.13 µg/mL (≈ 4.49 µM)	3.13 µg/mL (≈ 4.49 µM)	15.5	MIC [8]: 3.13 µg/mL (≈ 4.49 µM); MIC [9]: 3.13 µg/mL (≈ 4.49 µM); MIC [10]: 6.25 µg/mL (≈ 8.97 µM); MIC [11]: 6.25 µg/mL (≈ 8.97 µM)
CCN(CC)CC(O)COc1cc2oc3cc(OCC(O)CN(CC)CC)c(OC)c(CC=C(C)C)c3c(=O)c2c(O)c1CC=C(C)C (centres undefined)	6.25 µg/mL (≈ 9.34 µM)	6.25 µg/mL (≈ 9.34 µM)	5.6	MIC [4]: 1.56 to 3.13 µg/mL (≈ 2.33 to 4.68 µM); MIC [5]: 1.56 to 3.13 µg/mL (≈ 2.33 to 4.68 µM); MIC [6]: 25 to 50 µg/mL (≈ 37.4 to 74.8 µM); MIC [7]: 25 to 50 µg/mL (≈ 37.4 to 74.8 µM); MIC [12]: 1.56 to 3.13 µg/mL (≈ 2.33 to 4.68 µM); MIC [13]: 1.56 to 3.13 µg/mL (≈ 2.33 to 4.68 µM)
Clc1ccc(COC(Cn2ccnc2)c2ccc(Cl)cc2Cl)c(Cl)c1 (centres undefined) [MICONAZOLE]		0.39 µg/mL (≈ 0.937 µM)		
